ChEMBL document CHEMBL4402564, “Synthetic Lethality in Pancreatic Cancer: Discovery of a New RAD51-BRCA2 Small Molecule Disruptor That Inhibits Homologous Recombination and Synergizes with Olaparib” (J Med Chem, 2020)
Calls of active or inactive are those of the source. The rule behind the calls is not given here.

How the values were obtained:
[1] = target: T1, DNA repair protein RAD51 homolog 1 (Homo sapiens) (UniProt Q06609); assay: Inhibition of RAD51 in human BxPC3 cells assessed as reduction in homologous recombination incubated for 5 hrs by RT-PCR analysis; assay type: cell-based
T1 sequence (whole entry): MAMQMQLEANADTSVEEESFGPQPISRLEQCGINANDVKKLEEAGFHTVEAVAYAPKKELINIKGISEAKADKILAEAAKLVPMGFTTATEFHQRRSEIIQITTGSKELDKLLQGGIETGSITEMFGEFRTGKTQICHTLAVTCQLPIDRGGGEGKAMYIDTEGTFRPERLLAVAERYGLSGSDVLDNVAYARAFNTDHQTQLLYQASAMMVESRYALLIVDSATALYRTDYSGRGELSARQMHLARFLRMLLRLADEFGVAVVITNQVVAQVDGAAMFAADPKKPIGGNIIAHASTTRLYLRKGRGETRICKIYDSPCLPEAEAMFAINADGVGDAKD
How it was run: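 Commercial two-plasmid recombination assay in BxPC-3 cells, with compound applied at different doses for 5 h simultaneously with plasmid transfection. Tested up to 40 μM, limited by solubility. Dose giving 50% HR inhibition estimated by polynomial regression.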

BXPC-3 [2] = assay: Antiproliferative activity against human BxPC3 cells assessed as increase in cell death at 20 uM after 72 hrs in presence of olaparib by CellTox Green assay; assay type: functional, cell-based
How it was run: (§1)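 BxPC-3 cells in RPMI 1640 with 10% FBS and 2 mM glutamine. Exposed 72 h to disruptor alone or with 10 μM olaparib, in medium containing 0.6% DMSO. Cell death measured in parallel with viability. Disruptor-only and combination cultures compared statistically.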

CAPAN-1 = assay: Synergistic antiproliferative activity against BRCA2 defective human Capan1 cells at 20 uM after 72 hrs in presence of 10 uM olaparib by CellTiter-Glo luminescent cell viability assay; assay type: functional, cell-based
How it was run: (§2)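 HK-2 cells are non-neoplastic immortalized human kidney cells grown in DMEM:F12 with 40 ng/mL dexamethasone. Capan-1 cells are BRCA2-defective and grown in RPMI 1640 with 10% FBS and 2 mM glutamine. Both exposed to disruptor with olaparib in 0.6% DMSO medium for an antiproliferative read-out. Drug interaction assessed by two-way ANOVA and combination index (CI <0.8 synergism, 0.8–1.2 additive).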

[3] = target: T1, DNA repair protein RAD51 homolog 1 (Homo sapiens); assay: Inhibition of RAD51 in human BxPC3 cells assessed as increase in gamma-H2AX labelling at 20 uM after 48 hrs in presence of 10 uM olaparib by immunofluorescence microscopic analysis; assay type: cell-based
How it was run: (§3)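 Cells exposed 48 h to 20 μM disruptor alone or with 10 μM olaparib, in medium with 0.6% DMSO. Nuclear γ-H2AX foci visualized by immunofluorescence and percentage of labeled nuclei scored. BxPC-3 (functional BRCA2) and Capan-1 (BRCA2-defective) cultures in RPMI 1640 with 10% FBS.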

HK-2 = assay: Cytotoxicity against human HK2 cells at 20 uM after 72 hrs in presence of 10 uM olaparib by CellTiter-Glo luminescent cell viability assay; assay type: cell-based; details: hk-2, 72 h; how it was run: as §2
[4] = target: T1, DNA repair protein RAD51 homolog 1 (Homo sapiens); assay: Inhibition of RAD51 in BRCA2 defective human Capan1 cells assessed as increase in gamma-H2AX labelling at 20 uM after 48 hrs in presence of olaparib by immunofluorescence microscopic analysis; how it was run: as §3
BXPC-3 [5] = assay: Induction of DNA damage in human BxPC3 cells assessed as micronuclei formation at 20 uM after 72 hrs in presence of olaparib by DAPI-staining based fluorescence microscopic analysis; assay type: functional, cell-based
How it was run: (§4)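 BxPC-3 cultures treated 72 h with 20 μM disruptor, alone or with 10 μM olaparib, in 0.6% DMSO medium. Micronuclei outside the main nucleus visualized by DNA staining under the microscope. Percentage of micronucleated cells scored.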

BXPC-3 [6] = assay: Induction of apoptosis in human BxPC3 cells assessed as increase in fluorescence at 20 uM after 72 hrs by DAPI/PI staining based fluorescence microscopic analysis; assay type: functional, cell-based
How it was run: (§5)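 BxPC-3 cells treated 72 h with disruptor alone or with olaparib, then stained with mixed DAPI (cell-permeable, nuclear condensation) and propidium iodide (membrane integrity loss). Nuclear morphology and dye uptake examined by fluorescence microscopy.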

BXPC-3 [7] = assay: Induction of apoptosis in human BxPC3 cells assessed as increase in fluorescence at 20 uM after 72 hrs in presence of olaparib by DAPI/PI staining based fluorescence microscopic analysis; assay type: functional, cell-based; how it was run: as §5
BXPC-3 [8] = assay: Synergistic antiproliferative activity against human BxPC3 cells at 20 uM after 72 hrs in presence of 10 uM olaparib by CellTiter-Glo luminescent cell viability assay; assay type: functional, cell-based
How it was run: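 BxPC-3 viability data from 72 h exposure to disruptor with 10 μM olaparib (0.6% DMSO medium) used to compute a combination index. CI <0.8 taken as synergism and 0.8–1.2 as additive. CI at each dose tested for difference from 0.8.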

BXPC-3 [9] = assay: Antiproliferative activity against human BxPC3 cells at 15 uM after 72 hrs in presence of olaparib by CellTiter-Glo luminescent cell viability assay; assay type: functional, cell-based
How it was run: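 BxPC-3 cells grown in RPMI 1640 with 10% FBS, penicillin/streptomycin and 2 mM glutamine. Disruptor given alone or with 10 μM olaparib in medium containing 0.6% DMSO, with the same DMSO in controls. Viability read at 72 h, measured alongside cell death.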

BXPC-3 [10] = assay: Induction of DNA damage in human BxPC3 cells assessed as micronuclei formation at 20 uM after 72 hrs by DAPI-staining based fluorescence microscopic analysis; assay type: functional, cell-based; how it was run: as §4
BXPC-3 [11] = assay: Antiproliferative activity against human BxPC3 cells assessed as increase in cell death at 10 to 15 uM after 72 hrs in presence of olaparib by CellTox Green assay; assay type: functional, cell-based; how it was run: as §1
[12] = target: T1, DNA repair protein RAD51 homolog 1 (Homo sapiens); assay: Inhibition of RAD51 in human BxPC3 cells assessed as reduction in cisplatin-induced RAD51 foci formation at 20 uM preincubated for 1 hr in presence of cisplatin and followed by compound wash out and further incubated with fresh medium containing compounds for 4 hrs by DAPI-staining based immunofluorescence analysis; assay type: cell-based
How it was run: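 DNA damage induced in BxPC-3 by 1 h exposure to 50 μM cisplatin, with or without 20 μM disruptor. RAD51 nuclear foci immunostained and percentage of RAD51-labeled nuclei counted.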

CCC(=O)N1N=C(c2c(-c3ccccc3)c3cc(Cl)ccc3[nH]c2=O)CC1c1ccc(OC)cc1 (racemic)
inhibition [1]: Dose-dependent effect | Activity (BXPC-3 [2]): Active | Activity (CAPAN-1): Active | inhibition [3]: Active | Activity (HK-2): Non-Toxic | inhibition [4]: inactive | Activity (BXPC-3 [5]): Active | Activity (BXPC-3 [6]): Active | Activity (BXPC-3 [7]): Active | Activity (BXPC-3 [8]): Active | Activity (BXPC-3 [9]): Active | Activity (BXPC-3 [10]): Active | Activity (BXPC-3 [11]): inactive | inhibition [12]: Active
